In test [1] the test system is membrane-bound phospholipase A2 (Oryctolagus cuniculus). Put plainly: Tested in vitro for inhibition of phospholipase A2 (PLA2) in rabbit heart membranes.
Test [2] has the same test system. The experiment in a line: Compound was tested for the percent inhibition of phospholipase A2 (PLA2) in rabbit heart membranes at a concentration of 100 uM.
Test [3] relates to Rattus norvegicus. The experiment in a line: Compound was tested for the % inhibition rate of infarct size (myoglobin depleted area) on iv administration 15 min prior to the ligation at a dose of 0.1 mg/kg. Format: functional.
In test [4] the test system is Rattus norvegicus. Put plainly: Compound was tested for the % inhibition rate of infarct size (myoglobin depleted area) on iv administration 15 min prior to the ligation at a dose of 0.3 mg/kg. Format: functional.
The test system of test [5] is Rattus norvegicus. Put plainly: Compound was tested for the % inhibition rate of infarct size (myoglobin depleted area) on iv administration 15 min prior to the ligation at a dose of 1.0 mg/kg. The format is functional.
Test [6] has as its system Rattus norvegicus. Put plainly: Compound was tested for the % inhibition rate of infarct size (myoglobin depleted area) on iv administration 15 min prior to the ligation at a dose of 10 mg/kg. The format is functional.
For test [7], the system named is Rattus norvegicus. Put plainly: Compound was tested for the % inhibition rate of infarct size (myoglobin depleted area) on iv administration 15 min prior to the ligation at a dose of 1 mg/kg. Format: functional.
Test [8] relates to Rattus norvegicus. The experiment in a line: Compound was tested for the % inhibition rate of infarct size (myoglobin depleted area) on sc administration 15 min prior to the ligation at a dose of 75.0 mg/kg. Format: functional. The conditions noted are these: route subcutaneous. The gist of the method:
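Sprague-Dawley rats (180–260 g) were anesthetized with diethyl ether and the left main coronary artery was ligated 1–2 mm from its origin for 3 h. Compound was given sc 15 min before ligation, and rats dying within 3 h were excluded. Infarct size was scored as the myoglobin-depleted area by immunohistochemistry and image analysis, with inhibition taken versus untreated animals, mean ± SEM.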

The structures appear in SMILES notation.

Consider `CN(C(=O)/C=C/c1ccc(O)c(O)c1)c1ccc(S(=O)(=O)NC2CCCCCC2)cc1`, for which the IC30 (in general, the concentration at which the effect reaches the 30% level) in test [1] was found to be 1750 nM.

As to `Cc1cccc(CCN(C)S(=O)(=O)c2ccc(N(C)C(=O)/C=C/c3ccc(S(C)(=O)=O)cc3)cc2)n1`, the 30% effect concentration (IC30) in test [1] amounted to 65 nM.

For `CN(C(=O)/C=C/c1ccc(O)c(O)c1)c1ccc(S(N)(=O)=O)cc1`, the IC30 in test [1] came to 13300 nM.

With `COC(=O)c1sccc1NC(=O)/C=C/c1ccc(O)c(O)c1`, in test [2], the inhibition (usually the share of the control response that was lost under treatment) is 31.6%.

`CC(C)NS(=O)(=O)c1ccc(N(C)C(=O)/C=C/c2ccc(O)c(O)c2)cc1` had an IC30 in test [1] of 30000 nM.

In test [1], `CN(C(=O)/C=C/c1ccc(S(C)(=O)=O)cc1)c1ccc(S(=O)(=O)NC2CCN(CCc3ccccc3)CC2)cc1` gave an IC30 of 9 nM. Moreover, the Inhibition rate in the test with Rattus norvegicus [3] stood at 7%; with Rattus norvegicus [4] it was 18.7%; in the test with Rattus norvegicus [5], 22.5%.

Consider `CN(C(=O)/C=C/c1ccc(S(C)(=O)=O)cc1)c1ccc(S(=O)(=O)N2CCCN(Cc3ccccc3)CC2)cc1`, for which the 30% effect level in test [1] (IC30) was put at 64 nM.

For the compound `CN1CCC(NS(=O)(=O)c2ccc(N(C)C(=O)/C=C/c3ccc(S(C)(=O)=O)cc3)cc2)CC1`, the IC30 in test [1] was 1000 nM.

In the case of `CN(C(=O)/C=C/c1ccc(S(C)(=O)=O)cc1)c1ccc(S(=O)(=O)N2CCN(CCc3ccccc3)CC2)cc1`, in test [1], the IC30 came to 63 nM.

In test [1], `CN(C(=O)/C=C/c1ccc(O)c(F)c1)c1ccc(S(=O)(=O)NC2CCCCCC2)cc1` had an IC30 of 5330 nM.

With `CN(C(=O)/C=C/c1ccc(O)c(O)c1)c1ccc(S(=O)(=O)NC2CCc3ccccc3C2)cc1` (stereo not drawn), in test [1], it took 5070 nM to reach the 30% level (IC30).

`CN(C(=O)/C=C/c1ccc(O)c(O)c1)c1ccc(S(=O)(=O)NC2Cc3ccccc3C2)cc1` yielded an IC30 in test [1] of 4640 nM.

`CC(C)CN1CCC(NS(=O)(=O)c2ccc(N(C)C(=O)/C=C/c3ccc(S(C)(=O)=O)cc3)cc2)CC1` registered an IC30 in test [1] of 51 nM.

`CNS(=O)(=O)c1ccc(N(C)C(=O)/C=C/c2ccc(O)c(O)c2)cc1` returned an IC30 in test [1] of 44000 nM.

In the case of `COc1ccc(CCN(C)CCCC(C#N)(c2ccc(OC)c(OC)c2)C(C)C)cc1OC` (stereo not drawn), the Inhibition rate is 0.7% in the test with Rattus norvegicus [3], 0.1% with Rattus norvegicus [4] and 19.2% in the test on Rattus norvegicus [5].

Regarding `CN(C(=O)/C=C/c1ccc(S(C)(=O)=O)cc1)c1ccc(S(=O)(=O)NC2CCCCN(Cc3ccccc3)C2)cc1` (stereo not drawn), the IC30 in test [1] came out at 25 nM.

For the compound `CN(C(=O)/C=C/c1ccc(C#N)cc1)c1ccc(S(=O)(=O)NC2CCCCCC2)cc1`, the 30% effect level in test [1] (IC30) was put at 200 nM.

Take `CN(C(=O)/C=C/c1ccc(S(C)(=O)=O)cc1)c1ccc(S(=O)(=O)N2CCN(Cc3ccccc3)CC2)cc1`: the IC30 in test [1] came out at 220 nM.

For the compound `CN(C(=O)/C=C/c1ccc(S(C)(=O)=O)cc1)c1ccc(S(=O)(=O)NC2CCN(Cc3ccccc3)CC2)cc1`, the IC30 in test [1] amounted to 28 nM. The Inhibition rate came to 1.6% with Rattus norvegicus [3], 20.9% in the test on Rattus norvegicus [4] and 22.1% with Rattus norvegicus [5].

For the compound `NS(=O)(=O)c1ccc(NC(=O)/C=C/c2ccc(O)c(O)c2)cc1`, in test [1], the IC30 turned out to be 25000 nM.

Consider `CN(C(=O)/C=C/c1ccc(S(C)(=O)=O)cc1)c1ccc(S(=O)(=O)NC2CCCCCC2)cc1`, for which, in test [1], the IC30 came to 16 nM.

Compound `CN(C(=O)/C=C/c1ccc(S(C)(=O)=O)cc1)c1ccc(S(=O)(=O)NCc2ccccn2)cc1` returned an IC30 in test [1] of 260 nM.

Compound `CN(C(=O)/C=C/c1ccc(O)cc1)c1ccc(S(=O)(=O)NC2CCCCCC2)cc1` showed an IC30 in test [1] of 1240 nM.

`CN(C(=O)/C=C/c1ccc(O)c(O)c1)c1ccc(S(=O)(=O)NC2CCCC2)cc1` showed an IC30 in test [1] of 5430 nM.

In the case of `Cc1cccc(CCNS(=O)(=O)c2ccc(N(C)C(=O)/C=C/c3ccc(S(C)(=O)=O)cc3)cc2)n1`, the IC30 in test [1] stood at 66 nM. The Inhibition rate is 21.9% in the test with Rattus norvegicus [6] and 5.6% in the test on Rattus norvegicus [7].

Consider `CN(C(=O)/C=C/c1ccc(S(C)(=O)=O)cc1)c1ccc(S(=O)(=O)NCCc2ccccn2)cc1`, for which the 30% effect concentration (IC30) in test [1] was 210 nM.

In the test on Rattus norvegicus [8], `CCN(CC)CCCC(C)Nc1c2ccc(Cl)cc2nc2ccc(OC)cc12` (stereo not drawn) [QUINACRINE] registered an Inhibition rate of 37.4%.

As for `CN(C(=O)/C=C/c1ccc(S(C)(=O)=O)cc1)c1ccc(S(=O)(=O)NC2CCCCN(Cc3ccccn3)C2)cc1` (stereo not drawn), in test [1], the 30% effect level (IC30) was put at 49 nM.

For the compound `CN(C(=O)/C=C/c1ccc(O)c(O)c1)c1ccc(S(=O)(=O)NC2CCCCC2)cc1`, the IC30 in test [1] stood at 1450 nM.

`CN(C(=O)/C=C/c1ccc(S(C)(=O)=O)cc1)c1ccc(S(=O)(=O)N2CCCN(CCc3ccccc3)CC2)cc1` came in with an IC30 in test [1] of 25 nM.

For the compound `CN(C(=O)/C=C/c1ccc([N+](=O)[O-])cc1)c1ccc(S(=O)(=O)NC2CCCCCC2)cc1`, in test [1], the 30% effect level (IC30) was put at 190 nM.

Turning to `CN(C(=O)/C=C/c1ccc(-n2ccnc2)cc1)c1ccc(S(=O)(=O)NC2CCCCCC2)cc1`, the IC30 in test [1] came out at 450 nM.

Regarding `CN(C(=O)/C=C/c1ccc(O)c(O)c1)c1ccc(S(=O)(=O)NC2CCc3ccccc32)cc1` (stereo not drawn), the IC30 in test [1] came out at 6100 nM.

The values above are taken from ChEMBL document CHEMBL1125593, “Synthesis and biological evaluation of substituted benzenesulfonamides as novel potent membrane-bound phospholipase A2 inhibitors” (1991).
